Results as given in ChEMBL document CHEMBL4834471 (J Med Chem, 2021).
Activity calls are given as the source filed them. The calls are words filed in the database; no cut-off is given here.

Experiments:
Monocyte = assay: Cytotoxicity against human monocytes assessed as reduction in LDH release at 1 to 10 uM after 2 to 24 hrs by CytoTox96 nonradioactive assay; type: cell-based; conditions: dose lower 1 µM, time lower 2 hrs, dose upper 10 µM, time upper 24 hrs
Method in brief: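 Monocytes at 4 × 10^5/mL in monocyte medium treated 2 or 24 h at 37 °C, 5% CO2, with 0.1% DMSO vehicle. LDH release measured by CytoTox 96 kit, with Triton X-100 (0.8%) defining maximum release.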

Mus musculus = assay: Antiinflammatory activity in zymosan-induced CD-1 mouse peritonitis model assessed as reduction in LTC4 level at 3 mg/kg, po preincubated with compound for 60 mins followed by zymosan addition and measured after 30 mins by ELISA; type: functional, organism-based; conditions: time 90.0 min
Method in brief: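 Oral dosing at 3 mg/kg in zymosan-induced peritonitis; mice killed 30 min after zymosan; LTC4 in peritoneal exudate measured by ELISA; two-tailed unpaired t-test of log data.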

Cc1c(C)c2c(c(C)c1O)CC[C@@](C)(CCCC(C)CCCC(C)CCCC(C)C(=O)O)O2 (some centres not stated) was tested, and the Activity (Monocyte) was “Non-Toxic”.
With CC(c1cc2ccccc2s1)N(O)C(N)=O (configuration not stated) the Activity (Mus musculus) was “inactive”.
